Assay results: ChEMBL document CHEMBL1154728, “Synthesis of nitroimidazole derived oxazolidinones as antibacterial agents” (Eur J Med Chem, 2010)
In brackets after ≈: the same amount, converted by molar mass.

Key:
Streptococcus pyogenes = assay: Antibacterial activity against Streptococcus pyogenes after 24 hrs by spectrophotometry; format: functional
Procedure, shortened: (§1)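 Strains grown on nutrient agar at 37 °C for 24 h, suspended in normal saline with 0.05% Tween 20 to about […] cells/mL (0.5 McFarland). Broth microdilution per NCCLS in Mueller Hinton broth. Compounds dissolved in DMSO at 1 mg/mL (stock), serially two-fold diluted. Growth, drug and negative controls included. Incubation at 35 °C, moist and dark; MIC read spectrophotometrically at 24 h.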

Enterococcus faecalis = assay: Antibacterial activity against Enterococcus faecalis MTCC439 after 24 hrs by spectrophotometry; format: functional; settings: MTCC439, 24 h; procedure, shortened: as §1
Klebsiella pneumoniae = assay: Antibacterial activity against Klebsiella pneumoniae ATCC 27736 after 24 hrs by spectrophotometry; format: functional; settings: ATCC 27736, 24 h; procedure, shortened: as §1
Bacillus cereus = assay: Antibacterial activity against Bacillus cereus MTCC 430 after 24 hrs by spectrophotometry; format: functional; settings: MTCC 430, 24 h; procedure, shortened: as §1
Staphylococcus aureus [1] = assay: Antibacterial activity against […] Staphylococcus aureus ATCC 29213 after 24 hrs by spectrophotometry; format: functional; settings: ATCC 29213, 24 h
Procedure, shortened: (§2)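 Strains grown on nutrient agar at 37 °C for 24 h, then suspended in normal saline with 0.05% Tween 20 at about […] cells/mL (0.5 McFarland). Broth microdilution in Mueller Hinton broth per NCCLS. DMSO stock 1 mg/mL diluted into broth, then two-fold serial dilutions. Plates incubated at 35 °C in a moist, dark chamber. MIC read spectrophotometrically at 24 h.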

Staphylococcus aureus [2] = assay: Antibacterial activity against methicillin resistant Staphylococcus aureus ATCC 70069 after 24 hrs by spectrophotometry; format: functional; settings: ATCC 70069, 24 h; procedure, shortened: as §2
Staphylococcus aureus [3] = assay: Antibacterial activity against […] Staphylococcus aureus ATCC 25923 after 24 hrs by spectrophotometry; format: functional; settings: ATCC 25923, 24 h; procedure, shortened: as §2
L929 [4] = assay: Cytotoxicity against mouse L929 cells assessed as change in morphology at 50 ug/ml after 24 hrs by phase contrast microscopy; format: cell-based; settings: l929, 24 h
Procedure, shortened: (§3)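 L929 fibroblasts in DMEM under 5% CO₂, switched to serum-free DMEM at 90% confluency, then exposed to compound for 24 h. Cells were fixed in the wells and stained with Giemsa for 30 min at 37 °C. Morphology was examined by phase contrast microscopy against untreated control cells.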

L929 [5] = assay: Cytotoxicity against mouse L929 cells assessed as cell viability after 24 hrs by MTT assay; format: cell-based; settings: l929, 24 h
Procedure, shortened: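 Mouse fibroblast L929 cells seeded at 1 × 10³ cells per well in DMEM under humidified 5% CO₂. Medium switched to serum-free DMEM at 90% confluency (5 h). Cells exposed 24 h to a two-fold series ([…], then 12.5 down to 0.09). MTT read-out: absorbance at 570 minus 630 nm taken as the viability index.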

L929 [6] = assay: Cytotoxicity against mouse L929 cells assessed as change in morphology at 0.09 ug/ml after 24 hrs by phase contrast microscopy; format: cell-based; settings: l929, 24 h; procedure, shortened: as §3

CC(=O)NC[C@H]1CN(c2ccc(N3CCN(CCn4ccnc4[N+](=O)[O-])CC3)c(F)c2)C(=O)O1
MIC (Streptococcus pyogenes): 0.78 µg/mL (≈ 1.64 µM)
MIC (Enterococcus faecalis): 25 µg/mL (≈ 52.6 µM)
MIC (Klebsiella pneumoniae): 25 µg/mL (≈ 52.6 µM)
MIC (Bacillus cereus): 0.78 µg/mL (≈ 1.64 µM)
MIC (Staphylococcus aureus [1]): 12.5 µg/mL (≈ 26.3 µM)
MIC (Staphylococcus aureus [2]): 6.25 µg/mL (≈ 13.1 µM)
MIC (Staphylococcus aureus [3]): 12.5 µg/mL (≈ 26.3 µM)

CC(=O)NC[C@H]1CN(c2ccc(N3CCN(CCCn4c([N+](=O)[O-])cnc4C)CC3)c(F)c2)C(=O)O1
MIC (Streptococcus pyogenes): 1.56 µg/mL (≈ 3.1 µM)
MIC (Enterococcus faecalis): 12.5 µg/mL (≈ 24.8 µM)
MIC (Klebsiella pneumoniae): 1.56 µg/mL (≈ 3.1 µM)
MIC (Bacillus cereus): 6.25 µg/mL (≈ 12.4 µM)
MIC (Staphylococcus aureus [1]): 12.5 µg/mL (≈ 24.8 µM)
MIC (Staphylococcus aureus [2]): 6.25 µg/mL (≈ 12.4 µM)
MIC (Staphylococcus aureus [3]): 12.5 µg/mL (≈ 24.8 µM)

CC(=O)NC[C@H]1CN(c2ccc(N3CCN(C(=O)Cn4c([N+](=O)[O-])cnc4C)CC3)c(F)c2)C(=O)O1
MIC (Streptococcus pyogenes): 1.56 µg/mL (≈ 3.1 µM)
MIC (Enterococcus faecalis): 6.25 µg/mL (≈ 12.4 µM)
MIC (Klebsiella pneumoniae): 3.12 µg/mL (≈ 6.2 µM)
MIC (Bacillus cereus): 1.56 µg/mL (≈ 3.1 µM)
MIC (Staphylococcus aureus [1]): 6.25 µg/mL (≈ 12.4 µM)
MIC (Staphylococcus aureus [2]): 6.25 µg/mL (≈ 12.4 µM)
MIC (Staphylococcus aureus [3]): 6.25 µg/mL (≈ 12.4 µM)

CC(=O)NC[C@H]1CN(c2ccc(N3CCN(CC(O)Cn4c([N+](=O)[O-])cnc4C)CC3)c(F)c2)C(=O)O1 (stereo partly specified)
MIC (Streptococcus pyogenes): 0.39 µg/mL (≈ 0.751 µM)
MIC (Enterococcus faecalis): 1.56 µg/mL (≈ 3 µM)
MIC (Klebsiella pneumoniae): > 50 µg/mL
MIC (Bacillus cereus): 0.78 µg/mL (≈ 1.5 µM)
MIC (Staphylococcus aureus [1]): 1.56 µg/mL (≈ 3 µM)
MIC (Staphylococcus aureus [2]): 0.39 µg/mL (≈ 0.751 µM)
MIC (Staphylococcus aureus [3]): 3.12 µg/mL (≈ 6.01 µM)

CC(=O)NC[C@H]1CN(c2ccc(N3CCN(CCn4c([N+](=O)[O-])cnc4C)CC3)c(F)c2)C(=O)O1
MIC (Streptococcus pyogenes): 0.78 µg/mL (≈ 1.59 µM)
Activity (L929 [4]): Toxic
MIC (Enterococcus faecalis): 3.12 µg/mL (≈ 6.37 µM)
MIC (Klebsiella pneumoniae): 0.78 µg/mL (≈ 1.59 µM)
MIC (Bacillus cereus): 0.097 µg/mL (≈ 0.198 µM)
MIC (Staphylococcus aureus [1]): 3.12 µg/mL (≈ 6.37 µM)
Activity (L929 [5]): Toxic
MIC (Staphylococcus aureus [2]): 0.78 µg/mL (≈ 1.59 µM)
MIC (Staphylococcus aureus [3]): 3.12 µg/mL (≈ 6.37 µM)
Activity (L929 [6]): Non-toxic

CC(=O)NC[C@H]1CN(c2ccc(N3CCN(CC(O)Cn4cnc([N+](=O)[O-])c4)CC3)c(F)c2)C(=O)O1 (stereo partly specified)
MIC (Streptococcus pyogenes): 3.12 µg/mL (≈ 6.17 µM)
MIC (Klebsiella pneumoniae): > 50 µg/mL
MIC (Bacillus cereus): 3.12 µg/mL (≈ 6.17 µM)
MIC (Staphylococcus aureus [1]): 12.5 µg/mL (≈ 24.7 µM)
MIC (Staphylococcus aureus [2]): 6.25 µg/mL (≈ 12.4 µM)
MIC (Staphylococcus aureus [3]): 6.25 µg/mL (≈ 12.4 µM)

CC(=O)NC[C@H]1CN(c2ccc(N3CCN(CCCn4ccnc4[N+](=O)[O-])CC3)c(F)c2)C(=O)O1
MIC (Streptococcus pyogenes): 0.78 µg/mL (≈ 1.59 µM)
MIC (Enterococcus faecalis): 12.5 µg/mL (≈ 25.5 µM)
MIC (Klebsiella pneumoniae): 0.78 µg/mL (≈ 1.59 µM)
MIC (Bacillus cereus): 6.25 µg/mL (≈ 12.8 µM)
MIC (Staphylococcus aureus [1]): 12.5 µg/mL (≈ 25.5 µM)
MIC (Staphylococcus aureus [2]): 6.25 µg/mL (≈ 12.8 µM)
MIC (Staphylococcus aureus [3]): 6.25 µg/mL (≈ 12.8 µM)

CC(=O)NC[C@H]1CN(c2ccc(N3CCN(CCCn4cnc([N+](=O)[O-])c4)CC3)c(F)c2)C(=O)O1
MIC (Streptococcus pyogenes): 0.39 µg/mL (≈ 0.797 µM)
Activity (L929 [4]): Toxic
MIC (Enterococcus faecalis): 0.78 µg/mL (≈ 1.59 µM)
MIC (Klebsiella pneumoniae): 0.78 µg/mL (≈ 1.59 µM)
MIC (Bacillus cereus): 0.78 µg/mL (≈ 1.59 µM)
MIC (Staphylococcus aureus [1]): 0.78 µg/mL (≈ 1.59 µM)
Activity (L929 [5]): Toxic
MIC (Staphylococcus aureus [2]): 0.78 µg/mL (≈ 1.59 µM)
MIC (Staphylococcus aureus [3]): 0.78 µg/mL (≈ 1.59 µM)
Activity (L929 [6]): Non-toxic

CC(=O)NC[C@H]1CN(c2ccc(N3CCN(C(=O)Cn4cnc([N+](=O)[O-])c4)CC3)c(F)c2)C(=O)O1
MIC (Streptococcus pyogenes): 1.56 µg/mL (≈ 3.19 µM)
MIC (Enterococcus faecalis): 25 µg/mL (≈ 51.1 µM)
MIC (Klebsiella pneumoniae): 25 µg/mL (≈ 51.1 µM)
MIC (Bacillus cereus): 6.25 µg/mL (≈ 12.8 µM)
MIC (Staphylococcus aureus [1]): 12.5 µg/mL (≈ 25.5 µM)
MIC (Staphylococcus aureus [2]): 3.12 µg/mL (≈ 6.37 µM)
MIC (Staphylococcus aureus [3]): 12.5 µg/mL (≈ 25.5 µM)

CC(=O)NC[C@H]1CN(c2ccc(N3CCOCC3)c(F)c2)C(=O)O1 [LINEZOLID]
MIC (Streptococcus pyogenes): 1.56 µg/mL (≈ 4.62 µM)
MIC (Enterococcus faecalis): 3.12 µg/mL (≈ 9.25 µM)
MIC (Klebsiella pneumoniae): 1.56 µg/mL (≈ 4.62 µM)
MIC (Bacillus cereus): 0.78 µg/mL (≈ 2.31 µM)
MIC (Staphylococcus aureus [1]): 3.12 µg/mL (≈ 9.25 µM)
MIC (Staphylococcus aureus [2]): 1.56 µg/mL (≈ 4.62 µM)
MIC (Staphylococcus aureus [3]): 1.56 µg/mL (≈ 4.62 µM)

CN[C@H](CC(C)C)C(=O)N[C@H]1C(=O)N[C@@H](CC(N)=O)C(=O)N[C@H]2C(=O)N[C@H]3C(=O)N[C@H](C(=O)N[C@H](C(=O)O)c4cc(O)cc(O)c4-c4cc3ccc4O)[C@H](O)c3ccc(c(Cl)c3)Oc3cc2cc(c3O[C@@H]2O[C@H](CO)[C@@H](O)[C@H](O)[C@H]2O[C@H]2C[C@](C)(N)[C@H](O)[C@H](C)O2)Oc2ccc(cc2Cl)[C@H]1O [VANCOMYCIN]
MIC (Streptococcus pyogenes): 0.39 µg/mL (≈ 0.269 µM)
MIC (Enterococcus faecalis): 0.78 µg/mL (≈ 0.538 µM)
MIC (Bacillus cereus): 0.19 µg/mL (≈ 0.131 µM)
MIC (Staphylococcus aureus [1]): 1.56 µg/mL (≈ 1.08 µM)
MIC (Staphylococcus aureus [2]): 6.25 µg/mL (≈ 4.31 µM)
MIC (Staphylococcus aureus [3]): 0.39 µg/mL (≈ 0.269 µM)
